This is an account of results in ChEMBL document CHEMBL5030534, “Discovery of Novel Anti-Breast-Cancer Inhibitors by Synergistically Antagonizing Microtubule Polymerization and Aryl Hydrocarbon Receptor Expression” (J Med Chem, 2021).

The source made the active and inactive calls. No cut-off for these calls is given here.

The subject of data set [1] is MCF7. In words: Cell cycle arrest in human MCF7 cells assessed as decrease in Cdc25c protein expression. It is filed as functional, cell-based. The note with it: dose 1-4 nM. The procedure, abridged:
(§1)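 MCF-7 seeded 4 × 10⁵ per well for 24 h, then DMSO or compound at 1, 2, 4 nM for 24 h. Lysates protein-normalized to 3 mg/mL by BCA, resolved on 4–20% SDS-PAGE and immunoblotted. Bands quantified relative to β-actin (cell-cycle proteins) or GAPDH (apoptosis proteins); n = 3.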

The test system of data set [2] is MCF7. Put plainly: Induction of apoptosis in human MCF7 cells assessed as increase in Bax protein expression at 1 to 4 nM. It is filed as functional, cell-based. The note with it: dose 1-4 nM. The procedure, abridged: as §1
For data set [3], the system named is MCF7. In words: Induction of apoptosis in human MCF7 cells assessed as viable cells at 2 nM measured after 24 hrs in presence of DMBA by Annexin V-FITC and PI staining based flow cytometry assay (reference value: 96.5%). It is filed as functional. The following applies: read-out: Activity. (Flow cytometry measures light scatter and fluorescence of single cells or particles in a stream.)

The target in data set [4] is Tubulin (Homo sapiens) (UniProt P68371+Q9H4B7+P0DPH7+P68366+Q13509+Q71U36+P04350+Q3ZCM7+P07437+P68363+Q9BQE3+Q6PEY2+Q13885+Q9BVA1+Q9BUF5). Put plainly: Induction of microtubule damage in human MCF7 cells at 0.5 nM incubated for 48 hrs by DAPI staining based immunofluorescence assay. It is filed as cell-based. An outline of the steps:
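Blocked with goat serum for 20 min, probed with anti-β-tubulin for 2 h, fluorescent secondary antibody and DAPI nuclear stain, imaged by laser confocal microscopy.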

The test system of data set [5] is MCF7. Put plainly: Cell migration rate in human MCF7 cells at 2 nM incubated for 24 hrs by inverted fluorescence microscopic method (reference value: 11.51%). The note with it: MCF7, 24 h.
Data set [6] is described as follows: Toxicity in BALB/c nude mouse xenografted with human MCF7 cells assessed as effect on heart at 0.5 to 1 mg/kg, iv administered every 2 days for 21 days by H and E staining based assay. The note with it: in vivo, 504 h, dose 0.5-1 mg/kg, time 21 day. It is filed as organism-based. An outline of the steps: (§2)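 Nude mice given 6 × 10⁶ MCF-7 cells subcutaneously on right flank; after 7 days randomized, eight per group. iv dosing every 2 days at 0.5 or 1 mg/kg; vehicle 10% DMSO/5% Tween 80/85% saline; paclitaxel 10 mg/kg and CA-4 20 mg/kg references. Body weight every 2 days; killed after 21 days; organs fixed, paraffin-sectioned, H&E stained.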
On the technique in general: Xenograft models place foreign cells or tissue in a host animal.

Data set [7] has as its system MCF7. In words: Induction of ROS generation in human MCF7 cells at 2 nM measured after 24 hrs in presence of N-acetylcysteine by DCFH-DA staining based flow cytometric analysis. It is filed as functional. An outline of the steps:
(§3)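 MCF-7 seeded 4 × 10⁵ per well for 24 h, then DMSO or 0.5, 1, 2 nM for 24 h. Loaded with DCFH-DA for 30 min in the dark, resuspended in serum-free medium, DCF fluorescence measured by flow cytometry. For scavenger condition, 2.5 mM N-acetyl-L-cysteine pretreatment, then 2 nM for 24 h. Three runs.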

The test system of data set [8] is MCF7. In words: Induction of apoptosis in human MCF7 cells assessed as necrotic cells at 2 nM measured after 24 hrs by Annexin V-FITC and PI staining based flow cytometry assay (reference value: 0.28%). It is filed as functional.
Data set [9] deals with MCF7. In words: Induction of apoptosis in human MCF7 cells assessed as decrease in of Bcl-2 protein expression at 1 to 4 nM. It is filed as functional, cell-based. The following applies: dose 1-4 nM. The procedure, abridged:
as §1

Data set [10] has as its target T1, Aryl hydrocarbon receptor (Homo sapiens, UniProt P35869).
T1 sequence (P35869 whole entry): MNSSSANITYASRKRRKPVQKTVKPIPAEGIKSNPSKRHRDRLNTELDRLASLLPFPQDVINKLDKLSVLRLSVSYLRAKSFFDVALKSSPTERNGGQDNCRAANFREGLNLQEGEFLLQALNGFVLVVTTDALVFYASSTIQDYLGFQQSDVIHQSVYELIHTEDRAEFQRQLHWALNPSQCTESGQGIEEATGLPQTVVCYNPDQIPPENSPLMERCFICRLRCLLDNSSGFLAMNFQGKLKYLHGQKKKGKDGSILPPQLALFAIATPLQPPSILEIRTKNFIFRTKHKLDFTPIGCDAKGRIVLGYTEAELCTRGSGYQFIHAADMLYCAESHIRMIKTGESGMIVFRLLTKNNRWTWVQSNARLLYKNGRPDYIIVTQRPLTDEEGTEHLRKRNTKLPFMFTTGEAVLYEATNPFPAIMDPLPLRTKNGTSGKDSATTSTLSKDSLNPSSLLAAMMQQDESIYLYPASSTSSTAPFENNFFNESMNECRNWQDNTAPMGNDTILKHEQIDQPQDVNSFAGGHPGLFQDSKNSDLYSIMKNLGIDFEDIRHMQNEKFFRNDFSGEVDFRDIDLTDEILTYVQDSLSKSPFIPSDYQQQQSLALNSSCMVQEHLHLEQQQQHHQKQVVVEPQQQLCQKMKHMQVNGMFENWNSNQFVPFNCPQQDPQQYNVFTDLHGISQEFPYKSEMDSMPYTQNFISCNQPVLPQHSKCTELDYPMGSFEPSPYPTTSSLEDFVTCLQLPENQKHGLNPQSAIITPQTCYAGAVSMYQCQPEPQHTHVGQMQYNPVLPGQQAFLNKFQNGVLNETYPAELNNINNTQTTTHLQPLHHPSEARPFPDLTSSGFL
In words: Inhibition of AhR signalling in human MCF7 cells assessed as reduction in AhR level at 2 nM incubated for 24 hrs in presence of DMBA by Western blot analysis. The following applies: mcf7, 24 h, 0.002 µM. It is filed as cell-based. The procedure, abridged: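 MCF-7 treated with DMBA (400 nM), DMBA plus 2 nM, or 2 nM alone. AhR measured by Western blot relative to loading control; n = 3.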
In general terms: In western blotting, separated proteins are transferred to a membrane and probed.

The test system of data set [11] is MCF7. In words: Inhibition of AhR signalling in human MCF7 cells assessed as reduction in AhR level incubated for 24 hrs by Western blot analysis. It is filed as functional, cell-based. The following applies: dose 1-4 nM. An outline of the steps: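 MCF-7 cells seeded 4 × 10⁵ per well, grown 24 h, then exposed to DMSO or 1, 2, 4 nM for 24 h; BAY 2416964 served as AhR antagonist reference. Lysates adjusted to 3 mg/mL protein by BCA, resolved on 4−20% SDS-PAGE, immunoblotted; AhR and CYP1A1 bands normalized to GAPDH. Three independent runs.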

Data set [12] relates to MCF7. Put plainly: Induction of ROS generation in human MCF7 cells measured after 24 hrs by DCFH-DA staining based flow cytometric analysis. It is filed as functional, cell-based. The following applies: dose 0.5-2 nM. An outline of the steps:
as §3

Data set [13] is described as follows: Toxicity in BALB/c nude mouse xenografted with human MCF7 cells assessed as effect on spleen at 0.5 to 1 mg/kg, iv administered every 2 days for 21 days by H and E staining based assay. It is filed as organism-based. The note with it: in vivo, 504 h, dose 0.5-1 mg/kg, time 21 day. An outline of the steps: as §2
Data set [14] has as its system MCF7. Put plainly: Induction of apoptosis in human MCF7 cells assessed as late apoptotic cells at 2 nM measured after 24 hrs by Annexin V-FITC and PI staining based flow cytometry assay (reference value: 2.06%). It is filed as functional.
The subject of data set [15] is MCF7. Put plainly: Antitumor activity against human MCF7 cells xenografted in BALB/c nude mouse assessed as reduction in tumor microvessel density at 1 mg/kg, iv administered every 2 days and measured after 21 days by immunohistochemistry analysis. It is filed as functional, organism-based. The note with it: time 21.0 day. The procedure, abridged:
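Same subcutaneous MCF-7 nude-mouse xenografts dosed iv every 2 days for 21 days. Tumors then fixed, paraffin-embedded and sectioned. Apoptotic cells detected by TUNEL fluorescent staining with DNA counterstain; microvessel density measured by anti-CD31 immunohistochemistry.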

Regarding `Cc1nc(N(C)c2ccc3c(c2)cc(C)n3C)c2ccccc2n1`, the Activity entry in data set [1] is “Dose-Dependent Effect”; in data set [6], “Non-Toxic”; in data set [7], 24.7%; in data set [8], 4.51%; in data set [12], “Dose-Dependent Effect”; in [13], “Non-Toxic”. In data set [14], the Activity is on record as 45.1%. The result in [2], in [9] and in [15] was Active. For the same compound, in data set [3], the viability at 0.002 µM was 67.5%. The result in data set [4] was inactive. In addition, the Migration rate at 0.002 µM in [5] was 3.78%. Besides, in data set [10], the “inhibition (INH)” value was “Active”. In addition, in data set [11], the inhibition entry was “Dose-Dependent Effect”.
